Values belong to the compound of their own block, whether it stands above or below them. Residues, ends and D or L forms follow the SMILES beside them.
How the values were obtained:
[1] = Selectivity ratio of antioxidant activity assessed as HNE quenching to antioxidant activity assessed as PYR quenching
In short: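 Ratio of % HNE quenched to % pyridoxal quenched. Both measured after 180 min incubation, with % consumption taken against blanks without compound.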

[2] = Antioxidant activity assessed as PYR quenching after 180 mins by HPLC analysis; type: functional; design: concentration or dose not given beside the values
In short: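 Pyridoxal used as the target aldehyde under the same incubation (180 min). Consumption determined by HPLC with fluorimetric detection. Expressed as % aldehyde consumed versus a blank incubated without compound.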

[3] = Antioxidant activity assessed as HNE quenching at 1 mM after 180 mins by HPLC analysis; type: functional
In short: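 HNE consumption measured with dipeptide at 1 mM in 10 mmol PBS pH 7.4, 180 min at 37 °C. Remaining HNE measured by reversed-phase HPLC with PDA detection at 224 nm. Column at 37 °C. Isocratic H2O/CH3CN/HCOOH 40/60/0.1. Result given as % aldehyde consumed relative to a blank without compound.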

[4] = Stability in human serum assessed as compound remaining at 50 uM after 30 mins by LC-MS analysis; type: ADME, cell-free; conditions: read-out: Stability

Structure (SMILES): NC(=O)[C@@H](Cc1cnc[nH]1)NC(=O)[C@@H](N)CS
Selectivity ratio [1]: 2.69
Activity [2]: 37.2%
Activity [3]: 100%

remaining at 0.5 h, 50 µM [4]: 87.5%
Structure (SMILES): COC(=O)[C@H](Cc1cnc[nH]1)NC(=O)[C@@H](N)CCCCN
Selectivity ratio [1]: 16.7
Activity [2]: 1.87%
Activity [3]: 31.3%

Structure (SMILES): COC(=O)[C@@H](Cc1cnc[nH]1)NC(=O)[C@@H](N)C(C)C
Selectivity ratio [1]: 4.67
Activity [2]: 3.62%
Activity [3]: 16.9%

Structure (SMILES): COC(=O)[C@H](Cc1cnc[nH]1)NC(=O)[C@@H](N)C(C)C
Selectivity ratio [1]: 5.71
Activity [2]: 0.87%
Activity [3]: 4.97%

Structure (SMILES): C[C@@H](O)[C@H](N)C(=O)N[C@@H](Cc1cnc[nH]1)C(N)=O
Selectivity ratio [1]: 2.75
Activity [2]: 1.42%
Activity [3]: 3.9%

Structure (SMILES): CC[C@H](C)[C@H](N)C(=O)N[C@@H](Cc1cnc[nH]1)C(N)=O
Selectivity ratio [1]: 3.51
Activity [2]: 2.02%
Activity [3]: 7.09%

Structure (SMILES): COC(=O)[C@H](Cc1cnc[nH]1)NC(=O)[C@@H](N)CCC(=O)O
Selectivity ratio [1]: 16.1
Activity [2]: 0.76%
Activity [3]: 12.2%

remaining at 0.5 h, 50 µM [4]: 40.5%
Structure (SMILES): COC(=O)[C@@H](Cc1cnc[nH]1)NC(=O)[C@@H](N)Cc1ccc(O)cc1
Selectivity ratio [1]: 21.3
Activity [2]: 1.29%
Activity [3]: 27.4%

Structure (SMILES): COC(=O)[C@@H](Cc1cnc[nH]1)NC(=O)[C@@H](N)Cc1c[nH]c2ccccc12
Selectivity ratio [1]: 3.24
Activity [2]: 5.81%
Activity [3]: 18.8%

Structure (SMILES): COC(=O)[C@H](Cc1cnc[nH]1)NC(=O)[C@@H](N)CS
Selectivity ratio [1]: 3.96
Activity [2]: 25.3%
Activity [3]: 100%

Structure (SMILES): NC(=O)CC[C@H](N)C(=O)N[C@@H](Cc1cnc[nH]1)C(N)=O
Selectivity ratio [1]: 3.54
Activity [2]: 2.65%
Activity [3]: 9.37%

remaining at 0.5 h, 50 µM [4]: 90.5%
Structure (SMILES): COC(=O)[C@@H](Cc1cnc[nH]1)NC(=O)[C@@H](N)CCCCN
Selectivity ratio [1]: 29.1
Activity [2]: 0.35%
Activity [3]: 10.2%

Structure (SMILES): N=C(N)NCCC[C@H](N)C(=O)N[C@@H](Cc1cnc[nH]1)C(N)=O
Selectivity ratio [1]: 30
Activity [2]: 0.26%
Activity [3]: 7.79%

Structure (SMILES): COC(=O)[C@H](Cc1cnc[nH]1)NC(=O)[C@@H](N)CC(N)=O
Selectivity ratio [1]: 9.59
Activity [2]: 1%
Activity [3]: 9.59%

Structure (SMILES): C[C@@H](O)[C@H](N)C(=O)N[C@H](Cc1cnc[nH]1)C(N)=O
Selectivity ratio [1]: 1.83
Activity [2]: 6.62%
Activity [3]: 12.1%

Structure (SMILES): NC(=O)[C@@H](Cc1cnc[nH]1)NC(=O)[C@@H](N)Cc1cnc[nH]1
Selectivity ratio [1]: 1.26
Activity [2]: 7.28%
Activity [3]: 9.16%

Structure (SMILES): NCC(=O)N[C@@H](Cc1cnc[nH]1)C(=O)O (H-Gly-His-OH)
Selectivity ratio [1]: 2.42
Activity [2]: 3.77%
Activity [3]: 9.11%

Structure (SMILES): COC(=O)[C@@H](Cc1cnc[nH]1)NC(=O)[C@@H](N)CS
Selectivity ratio [1]: 2.45
Activity [2]: 40.8%
Activity [3]: 100%

Structure (SMILES): NC(=O)[C@@H](Cc1cnc[nH]1)NC(=O)[C@@H](N)CC(=O)O
Selectivity ratio [1]: 4.02
Activity [2]: 1.16%
Activity [3]: 5.98%

Structure (SMILES): COC(=O)[C@H](Cc1cnc[nH]1)NC(=O)[C@@H](N)Cc1cnc[nH]1
Selectivity ratio [1]: 3.3
Activity [2]: 1.82%
Activity [3]: 6%

Structure (SMILES): CC[C@H](C)[C@H](N)C(=O)N[C@H](Cc1cnc[nH]1)C(N)=O
Selectivity ratio [1]: 8.69
Activity [2]: 0.59%
Activity [3]: 5.13%

Structure (SMILES): NC(=O)[C@H](Cc1cnc[nH]1)NC(=O)[C@@H](N)Cc1ccccc1
Selectivity ratio [1]: 8.02
Activity [2]: 1.22%
Activity [3]: 9.79%

Structure (SMILES): NC(=O)[C@@H](Cc1cnc[nH]1)NC(=O)[C@@H](N)Cc1ccccc1
Selectivity ratio [1]: 9.57
Activity [2]: 0.7%
Activity [3]: 6.7%

remaining at 0.5 h, 50 µM [4]: 81.3%
Structure (SMILES): NC(=O)CC[C@H](N)C(=O)N[C@H](Cc1cnc[nH]1)C(N)=O
Selectivity ratio [1]: 9.4
Activity [2]: 1.57%
Activity [3]: 14.8%

remaining at 0.5 h, 50 µM [4]: 68%
Structure (SMILES): NCCCC[C@H](N)C(=O)N[C@H](Cc1cnc[nH]1)C(N)=O
Selectivity ratio [1]: 5.55
Activity [2]: 0.75%
Activity [3]: 4.16%

Structure (SMILES): NC(=O)[C@H](Cc1cnc[nH]1)NC(=O)[C@@H](N)CS
Selectivity ratio [1]: 3.61
Activity [2]: 27.7%
Activity [3]: 100%

Structure (SMILES): COC(=O)[C@@H](Cc1cnc[nH]1)NC(=O)[C@@H](N)Cc1cnc[nH]1
Selectivity ratio [1]: 1.15
Activity [2]: 7.7%
Activity [3]: 8.86%

Structure (SMILES): NC(=O)[C@H](Cc1cnc[nH]1)NC(=O)[C@@H](N)CC(=O)O
Selectivity ratio [1]: 5.16
Activity [2]: 1.49%
Activity [3]: 5.99%

Structure (SMILES): COC(=O)[C@H](Cc1cnc[nH]1)NC(=O)[C@@H](N)CO
Selectivity ratio [1]: 51.8
Activity [2]: 0.1%
Activity [3]: 5.18%

Structure (SMILES): COC(=O)[C@H](Cc1cnc[nH]1)NC(=O)[C@@H](N)Cc1ccc(O)cc1
Selectivity ratio [1]: 3.12
Activity [2]: 4.02%
Activity [3]: 12.5%

Structure (SMILES): NC(=O)[C@@H](Cc1cnc[nH]1)NC(=O)[C@@H](N)Cc1c[nH]c2ccccc12
Selectivity ratio [1]: 86.2
Activity [2]: 0.13%
Activity [3]: 11.2%

Structure (SMILES): COC(=O)[C@@H](Cc1cnc[nH]1)NC(=O)[C@@H](N)CCSC
Selectivity ratio [1]: 0.58
Activity [2]: 3.11%
Activity [3]: 1.81%

Structure (SMILES): N=C(N)NCCC[C@H](N)C(=O)N[C@H](Cc1cnc[nH]1)C(N)=O
Selectivity ratio [1]: 27.9
Activity [2]: 0.43%
Activity [3]: 12%

Structure (SMILES): COC(=O)[C@H](Cc1cnc[nH]1)NC(=O)[C@@H](N)CCSC
Selectivity ratio [1]: 0.07
Activity [2]: 2.61%
Activity [3]: 0.17%

remaining at 0.5 h, 50 µM [4]: 67.7%
Structure (SMILES): NCCCC[C@H](N)C(=O)N[C@@H](Cc1cnc[nH]1)C(N)=O
Selectivity ratio [1]: 38.3
Activity [2]: 0.41%
Activity [3]: 15.7%

Structure (SMILES): NC(=O)[C@H](Cc1cnc[nH]1)NC(=O)[C@@H](N)Cc1c[nH]c2ccccc12
Selectivity ratio [1]: 6.01
Activity [2]: 1.86%
Activity [3]: 8.62%

Structure (SMILES): COC(=O)[C@@H](Cc1cnc[nH]1)NC(=O)[C@@H](N)CO
Selectivity ratio [1]: 2.84
Activity [2]: 2.08%
Activity [3]: 5.91%

Structure (SMILES): NCCC(=O)N[C@@H](Cc1c[nH]cn1)C(=O)O
Selectivity ratio [1]: 8.65
Activity [2]: 5.57%
Activity [3]: 48.2%

Structure (SMILES): COC(=O)[C@@H](Cc1cnc[nH]1)NC(=O)[C@@H](N)CCC(=O)O
Selectivity ratio [1]: 18
Activity [2]: 0.73%
Activity [3]: 13.1%

Structure (SMILES): COC(=O)[C@@H](Cc1cnc[nH]1)NC(=O)[C@@H](N)CC(N)=O
Selectivity ratio [1]: 8.33
Activity [2]: 1.14%
Activity [3]: 9.5%

Structure (SMILES): COC(=O)[C@H](Cc1c[nH]cn1)NC(=O)[C@@H](N)Cc1c[nH]c2ccccc12
Selectivity ratio [1]: 2.79
Activity [2]: 4.2%
Activity [3]: 11.7%

Structure (SMILES): NC(=O)[C@H](Cc1cnc[nH]1)NC(=O)[C@@H](N)Cc1cnc[nH]1
Selectivity ratio [1]: 1.35
Activity [2]: 7.86%
Activity [3]: 9.81%

— ChEMBL document CHEMBL2407007, “Exploring the space of histidine containing dipeptides in search of novel efficient RCS sequestering agents” (Eur J Med Chem, 2013)
